Activity calls are given as the source filed them. The rule behind the calls is not given here.
Assays:
Monoglyceride lipase = target: T1, Monoglyceride lipase (Homo sapiens, UniProt Q99685); assay: Inhibition of human recombinant MAGL using 7-HCA as substrate preincubated for 30 mins followed by substrate addition measured after 60 mins by fluorescence assay
T1 sequence (Q99685 whole entry): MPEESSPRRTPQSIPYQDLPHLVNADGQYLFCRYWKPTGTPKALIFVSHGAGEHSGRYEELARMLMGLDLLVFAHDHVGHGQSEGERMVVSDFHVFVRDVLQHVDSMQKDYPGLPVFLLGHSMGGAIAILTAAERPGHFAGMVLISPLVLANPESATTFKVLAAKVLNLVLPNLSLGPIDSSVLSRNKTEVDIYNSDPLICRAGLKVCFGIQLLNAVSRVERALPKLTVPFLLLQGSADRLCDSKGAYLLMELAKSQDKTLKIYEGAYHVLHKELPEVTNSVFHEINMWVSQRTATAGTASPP
Method in brief: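 Reaction started with 7-HCA (5 μM final), run 60 min, fluorescence Ex/Em 340/465. Percent inhibition versus no-compound and full-inhibition controls; IC50 from four-parameter fit.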

[1] = target: T2, Monoacylglycerol lipase ABHD6 (Homo sapiens) (UniProt Q9BV23); assay: Inhibition of human ABHD6 at 1 to 10 uM relative to control
T2 sequence (whole entry): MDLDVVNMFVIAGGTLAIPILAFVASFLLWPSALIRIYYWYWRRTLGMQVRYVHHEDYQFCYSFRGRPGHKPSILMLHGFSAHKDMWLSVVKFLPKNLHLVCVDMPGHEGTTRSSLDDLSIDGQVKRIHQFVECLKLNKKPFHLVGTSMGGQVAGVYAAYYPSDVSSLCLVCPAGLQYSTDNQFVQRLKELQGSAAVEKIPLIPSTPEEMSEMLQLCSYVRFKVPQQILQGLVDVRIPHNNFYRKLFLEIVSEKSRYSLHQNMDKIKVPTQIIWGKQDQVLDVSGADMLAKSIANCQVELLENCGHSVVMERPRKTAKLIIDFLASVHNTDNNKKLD

Cocaine esterase = target: T3, Cocaine esterase (Homo sapiens, UniProt O00748); assay: Inhibition of human CES2 at 1 to 10 uM relative to control
T3 sequence (O00748 whole entry): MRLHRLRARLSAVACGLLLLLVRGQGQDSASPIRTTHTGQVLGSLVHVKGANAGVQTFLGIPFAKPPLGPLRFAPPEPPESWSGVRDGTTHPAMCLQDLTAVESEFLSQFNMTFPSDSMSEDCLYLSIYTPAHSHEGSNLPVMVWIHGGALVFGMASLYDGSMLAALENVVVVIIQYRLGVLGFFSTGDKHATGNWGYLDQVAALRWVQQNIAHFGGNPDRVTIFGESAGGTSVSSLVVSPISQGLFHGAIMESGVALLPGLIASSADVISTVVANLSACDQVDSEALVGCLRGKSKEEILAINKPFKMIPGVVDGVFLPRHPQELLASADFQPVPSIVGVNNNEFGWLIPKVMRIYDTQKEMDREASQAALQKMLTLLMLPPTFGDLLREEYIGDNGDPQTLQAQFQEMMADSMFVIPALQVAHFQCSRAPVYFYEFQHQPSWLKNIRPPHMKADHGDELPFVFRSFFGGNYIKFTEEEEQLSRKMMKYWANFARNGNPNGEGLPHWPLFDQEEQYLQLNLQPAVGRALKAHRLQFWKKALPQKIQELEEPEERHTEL

[2] = target: T4, Monoglyceride lipase (Homo sapiens) (UniProt Q99685); assay: Inhibition of human recombinant MAGL at 1 to 10 uM using 7-HCA as substrate preincubated for 30 mins followed by substrate addition measured after 60 mins by fluorescence assay relative to control
T4 sequence (whole entry): T1 sequence (Q99685 whole entry)

[3] = target: T5, Fatty-acid amide hydrolase 1 (Homo sapiens) (UniProt O00519); assay: Inhibition of human recombinant FAAH at 10 uM using arachidonoyl-AMC as substrate preincubated for 30 mins followed by substrate addition measured after 60 mins by fluorescence assay relative to control
T5 sequence (whole entry): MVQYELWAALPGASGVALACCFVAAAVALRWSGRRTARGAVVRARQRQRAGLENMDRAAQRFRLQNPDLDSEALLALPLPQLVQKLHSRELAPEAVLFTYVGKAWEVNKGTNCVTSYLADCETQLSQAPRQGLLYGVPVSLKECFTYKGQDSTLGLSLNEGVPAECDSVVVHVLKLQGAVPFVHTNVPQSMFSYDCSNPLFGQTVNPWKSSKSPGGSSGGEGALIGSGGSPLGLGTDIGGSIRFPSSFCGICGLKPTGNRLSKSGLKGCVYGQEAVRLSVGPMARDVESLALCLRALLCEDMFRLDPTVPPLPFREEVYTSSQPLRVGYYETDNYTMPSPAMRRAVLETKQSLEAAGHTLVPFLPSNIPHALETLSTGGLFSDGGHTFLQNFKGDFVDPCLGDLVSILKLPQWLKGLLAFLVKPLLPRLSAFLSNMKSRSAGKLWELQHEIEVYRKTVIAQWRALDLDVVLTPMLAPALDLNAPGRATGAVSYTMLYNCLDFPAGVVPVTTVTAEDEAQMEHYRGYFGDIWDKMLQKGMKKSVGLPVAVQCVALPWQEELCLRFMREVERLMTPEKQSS

[4] = Ratio of unbound drug level in C57Bl6 mouse brain to plasma at 1 to 10 mg/kg, sc; type: ADME, organism-based
[5] = Lipophilicity, log D of the compound; type: physicochemical; settings: octanol/water
Brain = assay: Unbound drug level in C57Bl6 mouse brain at 10 mg/kg, sc at 0.5 hrs; type: ADME, organism-based; settings: in vivo
Method in brief: (§1)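 Subcutaneous dosing of C57Bl6 mice in DMSO/Cremophor/saline (5:5:90). Plasma (NaF/K2EDTA tubes) and cerebellum collected at 0.5–24 h, 3 mice per time point. Cerebellum diluted 1:4 (w/v) with water and homogenized; samples deproteinated with methanol/acetonitrile plus internal standard, then HPLC-MS/MS. LLOQ 1.0 ng/mL plasma, 0.5 ng/mL brain homogenate. PK parameters by noncompartmental analysis.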

Mus musculus [6] = assay: Time required for unbound brain concentration to reach above in vitro IC50 for recombinant human MAGL in C57Bl6 mouse at 10 mg/kg, sc; method in brief: as §1
Mus musculus [7] = assay: In vivo inhibition of MAGL in C57Bl6 mouse assessed as increase in 2-AG levels in brain at 1 mg/kg, sc measured after 1 to 24 hrs by LC-MS/MS method; type: functional, organism-based
Method in brief: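 C57Bl6 mice, 7 weeks old, 4 per cage, food and water ad libitum, dosed subcutaneously in DMSO/Cremophor/saline (5:5:90, v/v/v). Brains taken after isoflurane, cardiac puncture and cervical dislocation at 0.5, 1, 2, 4, 8, 12 and 24 h (3 mice per time point); vehicle group at 1 h. Frozen in liquid nitrogen, homogenized in 3 volumes PMSF/NH4OAc buffer pH 2.0, d5-2-AG internal standard, ACN extraction, LC-MS/MS (positive ESI, SRM).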

[8] = target: T4, Monoglyceride lipase (Homo sapiens); assay: Inhibition of MAGL in human brain vascular pericytes; type: cell-based
Method in brief: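 Human brain vascular pericytes grown in DMEM/F12 with 5% heat-inactivated FBS and pericyte growth supplement, then given alkyne-tagged probe (1000× DMSO stock) in medium for 1 h at 37 °C. Pellets lysed in PBS/0.25% SDS, proteome normalized to 1.0 mg/mL, Cu-catalyzed click with TAMRA azide, SDS-PAGE in-gel fluorescence. Two MAGL bands averaged; two biological replicates fitted to a dose–response curve.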

IC50 (Monoglyceride lipase) [nM]	inhibition [1] [%]	inhibition (INH) (Cocaine esterase) [%]	inhibition [2] [%]	inhibition [3] [%]	Kp uu [4]	logD [5]	Drug uptake(free) (Brain) [nM]	inhibition [8]	SMILES	Time (Mus musculus [6]) [h]	inhibition (Mus musculus [7])
2	> 70	> 70	> 70	> 70	0.5				O=C(OC(C(F)(F)F)C(F)(F)F)N1CCC(c2ccn(-c3ccccc3)n2)CC1		
0.18	> 70	> 70	> 70	> 70		4.3	2	Active	O=C(OC(C(F)(F)F)C(F)(F)F)N1CC(c2ccn(-c3ccccc3)n2)C1	8	inactive
